Hits are enriched below; roughly 4.6% of the tested compounds scored in any of these assays.
NALP1 inh = NALP1 inflammasome inhibitors in reconstituted yeast, colorimetric, S. cerevisiae, triplicate retest; AID 2071, 2009; 0.61% of 280,000 active; S. cerevisiae NALP1/ASC/caspase-1 growth, X-gal OD620, 72 h; inhibition, % at 10 µM; in the data active = inhibition mostly above about 24%, no sharp cut-off; inactive = mostly below about 32%
Arr AP2 block = inhibitors of beta-arrestin/AP2 binding, primary screen, biochemical, GPCR trafficking, flow cytometry; FITC-arrestin peptide / GST-AP2 beads; AP2 beta2 appendage carries R879A mutation; 0.31% of 340,000 active; inhibition, % at 10 µM;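 active = inhibition above a set limit, near 3 SD of compounds lacking own fluorescence, cut at about 54% in these data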;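 note: plate controls were DMSO wells for no effect and 5 µM unlabelled arrestin peptide for full effect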
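System: GST-AP2 R879A glutathione beads | Also added: FITC-arrestin peptide, 50 nM | Times: 12 min plus 1 h, RT | Signal: Bead flow cytometry, FITC channel | Buffer or medium: PBS with 0.05% Tween 20 and 0.1% BSA | Read-out basis: Percent drop in bead-associated FITC signal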
NALP3 yeast inh = NALP3 inflammasome inhibitors in reconstituted yeast, primary screen, luminescence, uHTS; Yeast reconstituted NLRP3/ASC/caspase-1, beta-gal luminescence, 24 h; inhibition, % at 10 µM; 0.39% of 330,000 active; AID 2825, 2010;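 active = inhibition of 50% or more; inactive = inhibition below 50%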;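 note: plate controls were induced DMSO wells for no effect and uninduced yeast grown without galactose for full effect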
DSG3 Ab inh = inhibitors of pemphigus antibody binding to DSG3, primary screen, biochemical, bead-based, flow cytometry, scFv-GFP. Desmoglein-3 (Homo sapiens), P32926. DSG3-coupled beads, scFv-anti-DSG3-GFP binding; stronger effect = lower value. binding (percent of control), % at 10 µM. 0.48% of 310,000 active. AID 588358, 2011;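 active = binding more than 3 SD below its plate's average and above zero; inconclusive = below that plate limit but binding exactly zero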;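 note: hits lower antibody fragment binding to DSG3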
PolyA inhibitor = polyadenylation inhibitors in yeast reporter cells, primary screen, luminescence, S. cerevisiae; S. cerevisiae SKY197-pL101 polyadenylation reporter, beta-gal luminescence; efflux-impaired pdr1/pdr3 knockout yeast; score 100 = 6 SD above DMSO; activity score, % at 12 µM; 0.02% of 300,000 active; AID 1875, 2009;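 active = lowest replicate activity score at least 50, where 100 means six control SD above control mean; inconclusive = lowest score under 50 but half or more replicates reach 50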;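 note: yeast exposed to compound for 9 h at 30 °C; higher score means more reporter readthrough which indicates perturbed polyadenylation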
ALR inh = inhibitors of human ALR sulfhydryl oxidase, primary screen, biochemical, H2O2 detection, HRP-luminol luminescence, single point | FAD-linked sulfhydryl oxidase ALR (Homo sapiens), P55789 | purified ALR, DTT oxidation | inhibition, % (test concentration not listed) | 3.8% of 290,000 active | AID 485317, 2010;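 active = mean replicate inhibition above about 79%, with every replicate also reaching it, limit read from the data; inconclusive = only one of the two criteria met; inactive = mean below limit and not every replicate reaching it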
Target sequence (P55789 whole entry, looked up): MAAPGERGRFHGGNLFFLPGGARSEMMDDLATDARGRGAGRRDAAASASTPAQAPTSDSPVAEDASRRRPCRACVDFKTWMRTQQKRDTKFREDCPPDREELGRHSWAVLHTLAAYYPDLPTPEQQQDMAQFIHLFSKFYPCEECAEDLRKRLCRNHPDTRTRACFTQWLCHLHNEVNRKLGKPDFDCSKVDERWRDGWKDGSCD
An asterisk follows results filed as active; ? = inconclusive; . = not tested or not shown.

SMILES | NALP1 inh | Arr AP2 block | NALP3 yeast inh | DSG3 Ab inh | PolyA inhibitor | ALR inh
COc1ccc(NC(=O)CSc2nc(O)c(Cc3ccccc3)c(=O)[nH]2)cc1 | 28.9 | -8.4 | 14.8 | 96.2 | 9.0 | 98.6*
COc1ccccc1OCC(=O)NNC(=O)CCCC(=O)NNC(=O)COc1ccccc1OC | 12.9 | -0.3 | 11.6 | 116.9 | 1.9 | 1.2
CSc1cccc(NC(=O)CN2C(=O)c3ccccc3S2(=O)=O)c1 | -28.6 | 14.6 | 0.3 | 103.0 | -6.4 | 95.2*
CCOc1cc(/C=C2\SC(=S)N(C(C(=O)O)c3ccccc3)C2=O)ccc1O (configuration not stated) | 11.6 | 14.7 | 12.1 | 101.0 | 9.1 | 99.7*
O=C(c1ccccc1)c1ccc(N2CCN(C(=O)c3ccc(F)cc3F)CC2)c(F)c1 | . | . | . | 102.9 | . | .
Cc1cc2n(n1)C(c1ccccc1Cl)Nc1ccccc1-2 (configuration not stated) | 14.5 | 2.4 | -30.4 | 104.2 | -20.8 | 98.2*
CCOc1cc(CNc2ccc3[nH]c(=O)[nH]c3c2)ccc1OCC(=O)NC(C)(C)C | 5.2 | 42.8 | 6.0 | 116.5 | -1.2 | 91.3*
Cc1noc2ncnc(N3CCCC3)c12 | -7.1 | 14.9 | -0.1 | 106.7 | 1.5 | 1.1
C/C(=N\NC(=S)Nc1cccc(C)c1)c1ccccc1 | 7.7 | 1.4 | 41.9 | . | -28.4 | -0.9
COc1ccc2[nH]cc(CCNC(=O)Cn3cc(C)c(=O)[nH]c3=O)c2c1 | . | -3.7 | . | 100.2 | . | .
Oc1ccc(N2CCN(c3ncnc4sc5c(c34)CCC5)CC2)cc1 | -2.2 | 42.0 | 18.9 | 103.3 | -9.2 | 98.5*
C=CC(=O)Nc1cccc(Nc2nc(N[C@H]3CC[C@H](N(C)C)CC3)nc3c2ncn3C(C)C)c1 | . | 31.7 | . | 106.0 | . | .
CCC(C)N1CC(O)=C(c2nc3ccccc3[nH]2)C1=N (configuration not stated) | -7.7 | 0.8 | 26.0 | 102.1 | 9.4 | 81.7*
COc1ccc(-c2[nH]c(-c3ccc(C(=O)O)cc3)nc2-c2ccccc2)cc1 | 3.8 | 10.2 | -3.4 | 101.7 | 14.4 | 98.6*
COCc1cc(C)nc(SCC(=O)Nc2cccc3cccnc23)c1C#N | 20.9 | 1.7 | -0.4 | 23.3* | 6.9 | -6.7
Cc1cc(N2CCN(c3ccccc3)CC2)nc(N)n1 | 19.0 | 2.2 | 1.7 | 100.0 | -5.1 | 97.8*
Nc1ccc2sc(N)nc2c1 | . | 17.6 | 2.1 | 96.6 | . | 91.0*
CC(Sc1nc(-c2ccccc2)c(-c2ccccc2)[nH]1)C(=O)NCC1CCCO1 (configuration not stated) | . | . | . | 100.1 | . | .
CCc1ccc(NC(=O)/C(C#N)=C\c2ccc(OC)c(C(=O)O)c2)cc1 | -10.0 | 4.9 | -2.0 | 99.5 | -3.8 | 98.7*
CN(C(=O)COC(=O)c1nc(Cl)ccc1Cl)c1ccccc1 | 0.6 | 5.8 | -6.3 | 114.2 | -8.8 | 5.1
COc1ccccc1C(=O)C1CCCN(C(=O)c2ccc(C(C)=O)s2)C1 (configuration not stated) | 2.5 | 8.5 | -3.6 | 105.6 | 5.2 | -7.1
COCCNC(=O)c1cc2nc3c(c(C(F)(F)F)n2n1)CCc1ccccc1-3 | 30.3* | 8.1 | -12.0 | 92.1 | -2.5 | -2.9
Cc1cc2c(ncn2Cc2ccccc2)c(N)c1C | 18.8 | 17.5 | 12.0 | 101.6 | -2.1 | 93.5*
CCOCCCNC(=O)c1ccc(OC(C)=O)cc1 | 13.7 | 19.8 | -1.3 | . | 15.9 | 2.4
COc1ccc(-c2nc(CS(=O)(=O)CC(=O)NCc3ccccc3Br)c(C)o2)cc1 | 2.1 | -4.2 | 2.4 | 102.8 | 8.7 | 98.4*
SMILES | NALP1 inh | Arr AP2 block | NALP3 yeast inh | DSG3 Ab inh | PolyA inhibitor | ALR inh
COc1ccc(S(=O)(=O)Nc2c(C)n(C)n(-c3ccccc3)c2=O)cc1C(=O)O | 14.4 | -1.7 | 11.4 | 108.9 | -12.0 | 8.8
CN1CCSc2ccc(C(=O)NCc3cccc(F)c3)cc21 | 13.3 | 3.8 | 15.7 | 94.7 | 8.7 | 92.3*
O=C(CSc1nc2c(sc3ccccc32)c(=O)n1CCO)NCc1ccco1 | -2.7 | -3.2 | -11.0 | 94.8 | 1.9 | 2.8
Cc1ccc(CN2CCSc3ccc(C(=O)NCCCN4CCN(C)CC4)cc32)cc1 | -3.9 | 13.6 | 5.7 | 105.5 | -4.0 | 98.5*
O=C(c1ccc2ncsc2c1)N1CCN(c2ccccc2Cl)CC1 | 3.3 | -24.2 | 13.3 | 111.3 | 9.8 | -0.4
Brc1ccc(/C=N/Nc2ncnc3c2cnn3Cc2ccccc2)cc1 | 30.1* | 5.8 | 12.9 | 100.8 | -11.3 | 8.0
CC(C)CN(C(=O)C1CCCO1)c1c(N)n(CC(C)C)c(=O)[nH]c1=O (configuration not stated) | . | -9.7 | 19.3 | 101.8 | . | .
COc1cc(OC)cc(C(=O)NNC(=O)C(CCC(N)=O)NS(=O)(=O)c2ccc(Cl)cc2)c1 (configuration not stated) | . | 12.8 | . | 97.2 | . | .
CC1CC(C)CN(C(=O)c2ccc3ncsc3c2)C1 (configuration not stated) | . | 1.1 | 8.0 | 98.0 | . | 78.9*
CCN(CC)c1ccc(C(=C2C=CC(=[N+](CC)CC)C=C2)c2ccc(S(=O)(=O)O)cc2S(=O)(=O)[O-])cc1 | . | 3.8 | . | 100.8 | . | .
Cc1cc2ccccn2c1C(=O)c1ccc(F)cc1 | 10.7 | -0.9 | 47.7 | 109.7 | -16.8 | .
O=C(NCc1ccco1)c1ccc(COc2cccc3ccccc23)cc1 | 34.6 | -0.3 | 28.7 | 95.4 | -5.7 | .
CCOC(=O)c1sc2nc3c(SCCC(=O)O)cc(C(=O)c4cc(OC)ccc4O)cn3c(=O)c2c1C | -20.8 | 9.4 | . | 55.3* | 8.5 | .
Cc1ccc([C@H]2C[C@H](n3cc(C4CC4)nn3)[C@@H](O)CN2C(=O)C2CCCCC2)cc1 | . | . | . | 103.0 | . | .
Nc1ccc(-c2nc3cc(N)ccc3o2)cc1 | 6.9 | 49.5 | 15.3 | 97.6 | 0.4 | 92.7*
Cc1cc(-c2nc3ccccc3[nH]2)ccc1N | -9.5 | -7.6 | 2.1 | 93.3 | 6.1 | 98.2*
C=CCNC(=O)c1ccc2nc(Cc3ccc(OC)cc3)oc2c1 | . | 7.0 | . | 119.5 | 4.7 | .
Oc1c(Br)cc(Br)cc1/C=N/Nc1ccc(Cl)nn1 | 40.7* | 23.5 | . | 91.5 | 2.5 | .
O=C1COc2ccc(C(=O)COC(=O)CCSc3ccccc3)cc2N1 | . | 3.1 | 19.7 | 73.2* | 2.3 | 0.1
CCCCCC(=O)Nc1ccc(S(=O)(=O)NC2=NCCCCC2)cc1 | . | -2.6 | 3.3 | . | . | 10.1
C=CCNc1nc(-c2ccccc2)nc(-n2ccnc2)n1 | 2.4 | -4.9 | 27.4 | 97.5 | -33.1 | -5.9
COc1ccc(-c2ccc(-c3cc(=O)oc4cc(OC)c(OC)c(OC)c34)cc2)cc1 | . | 2.0 | . | 108.3 | . | .

Screens from PubChem.
